Laboratory results taken from ChEMBL document CHEMBL1139049, “Highly potent 3-pyrroline mechanism-based inhibitors of bovine plasma amine oxidase and mass spectrometric confirmation of cofactor derivatization” (Bioorg Med Chem, 2007).
Calls of active or inactive are those of the source. The calls are words filed in the database; no cut-off is given here.

Assays:
Bos taurus [1] = species: Bos taurus; test: Inhibition of BPAO assessed as redox cycling activity by NBT assay
Summary of the method: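 BPAO was inactivated by preincubation with inhibitor in 50 mM sodium phosphate, pH 7.2. The inactivated preparations were then tested for TPQ cofactor redox cycling by the standard sodium glycinate nitroblue tetrazolium staining assay.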

Bos taurus [2] = species: Bos taurus; test: Ratio of kinact to Ki for BPAO
Summary of the method: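 Inactivation of ~1 μM BPAO by varying inhibitor concentrations, at 30 °C in 50 mM sodium phosphate, pH 7.2. Residual activity in time aliquots was read by benzylamine oxidation (benzaldehyde, 250 nm). Log activity versus time gave pseudo-first-order rates, and kinact and Ki were obtained from Kitz–Wilson plots.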

[3] = (§1) Inhibition of BPAO after 20 mins by benzylamine assay; set-up: species or system Bos taurus
Summary of the method: (§2)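 Bovine plasma amine oxidase (~1 μM) preincubated with varying inhibitor concentrations at 30 °C in 50 mM sodium phosphate, pH 7.2. Aliquots taken over time were assayed for residual activity by the benzylamine assay, with benzaldehyde formation followed at 250 nm. The value is the concentration giving 50% inactivation at a fixed 20 min.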

Bos taurus [4] = species: Bos taurus; test: as §1; summary of the method: as §2

**Q.** With Fc1c(F)c(F)c(C2=CCNC2)c(F)c1F as the compound, how does the Activity (Bos taurus [1]) read?
**A.** Active

**Q.** What about the Ratio (Bos taurus [2]) of the same compound?
**A.** 6 mM⁻¹ min⁻¹

**Q.** What about the IC50 [3] of the same compound?
**A.** 6.1 µM

**Q.** With C1=C(c2ccc3ccccc3n2)CNC1 as the compound, how does the Ratio (Bos taurus [2]) read?
**A.** 13 mM⁻¹ min⁻¹

**Q.** And the IC50 [3]?
**A.** 2.7 µM

**Q.** Which IC50 [3] does the source give for C[n+]1cccc(C2=CCNC2)c1 here?
**A.** 500 µM

**Q.** With C[n+]1ccc(C2=CCNC2)cc1 as the compound, how does the IC50 [3] read?
**A.** > 1000 µM

**Q.** Which Activity (Bos taurus [1]) does the source give for C1=C(c2nccc3ccccc23)CNC1 here?
**A.** Active

**Q.** What about the Ratio (Bos taurus [2]) of the same compound?
**A.** 40 mM⁻¹ min⁻¹

**Q.** What about the IC50 [3] of the same compound?
**A.** 0.86 µM

**Q.** Which Ratio (Bos taurus [2]) does the source give for C1=C(c2ccccn2)CNC1 here?
**A.** 65 mM⁻¹ min⁻¹

**Q.** What about the IC50 [3] of the same compound?
**A.** 0.75 µM

**Q.** Which results are given for C1=C(c2ccncc2)CNC1?
**A.** Activity (Bos taurus [1]): Active; Ratio (Bos taurus [2]): 1.2 mM⁻¹ min⁻¹; Kinact (Bos taurus [4]): 0.091 min⁻¹; IC50 [3]: 50 µM; Ki [3]: 76 µM

**Q.** With C1=C(c2cccnc2)CNC1 as the compound, how does the Ratio (Bos taurus [2]) read?
**A.** 24 mM⁻¹ min⁻¹

**Q.** And the IC50 [3]?
**A.** 1.5 µM
